ChEMBL document CHEMBL4342520, “Discovery, Structure-Activity Relationship, and Biological Activity of Histone-Competitive Inhibitors of Histone Acetyltransferases P300/CBP” (J Med Chem, 2020)
Calls of active or inactive are those of the source. The rule behind the calls is not given here.

Columns and labels:
[1] = molecular target: T1, Histone acetyltransferase p300 (Homo sapiens, UniProt Q09472); experiment: (§1) Inhibition of recombinant human GST-tagged p300 HAT domain (1195 to 1673 residues) expressed in Escherichia coli BL21 codon plus cells at 10 uM using Histone H3 peptide (1 to 21) and [3H]acetyl-CoA as substrate preincubated with enzyme for 10 mins followed by substrate addition and measured after 30 mins by scintillation counting method relative to control
[2] = molecular target: T1, Histone acetyltransferase p300; experiment: as §1, with “cells” for “cells at 10 uM”, “method” for “method relative to control”
Procedure, shortened: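 The compound (100 nM to 10 µM) was preincubated with p300-HAT (10 nM) for 10 min at 25 °C in 50 mM phosphate buffer pH 7.0 with 0.01% Brij-35. Incorporation of [3H]acetyl from Ac-CoA into histone H3 (1-21) peptide was captured on filter paper, washed with 50 mM NaHCO3 and counted by scintillation. IC50 came from a sigmoidal dose-response fit, mean of at least three experiments.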

[3] = system: MCF7; experiment: Antiproliferative activity against human MCF7 cells assessed as reduction in cell viability incubated for 6 days by Celigo-insitu cell cytometer analysis; conditions: MCF7, 144 h
[4] = system: MCF7; experiment: Antiproliferative activity against human tamoxifen-resistant MCF7 cells assessed as reduction in cell viability incubated for 6 days by Celigo-insitu cell cytometer analysis; conditions: MCF7, 144 h
[5] = system: PANC-1; experiment: Antiproliferative activity against human PANC1 cells assessed as reduction in cell viability incubated for 5 days by MTT assay; conditions: PANC-1, 120 h
[6] = Antiproliferative activity against human MDAPanc28 cells assessed as reduction in cell viability incubated for 5 days by MTT assay; conditions: MDA-Panc-28, 120 h
[7] = system: Kasumi 1; experiment: Antiproliferative activity against human Kasumi-1 cells assessed as reduction in cell viability incubated for 5 days by XTT assay; conditions: Kasumi 1, 120 h
[8] = molecular target: Lysine-specific histone demethylase 1A (Homo sapiens) (UniProt O60341); experiment: Inhibition of LSD1 (unknown origin) at 50 uM
[9] = molecular target: T1, Histone acetyltransferase p300; experiment: Inhibition of His6-tagged p300 HAT domain (unknown origin) assessed as disruption of p300 and Histone H4 (1-21) peptide interaction incubated for 1 hr by Alpha assay
Procedure, shortened: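 Varying compound concentrations were added in PBS with 0.5% BSA for 1 h. Signal was read with excitation at 680 nm and emission at 570 nm. A biotinylated His6 peptide served as an interference counter-control. IC50 came from a sigmoidal fit.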

[10] = molecular target: T2, CREB-binding protein/Histone acetyltransferase p300 (Homo sapiens) (UniProt Q09472+Q92793); experiment: Inhibition of p300/CBP HAT domain in human Kasumi-1 cells assessed as reduction in H3K9 acetylation at 5 to 10 uM incubated for 12 hrs by Western blot analysis; type: cell-based
Procedure, shortened: (§2)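 Kasumi-1 cells (10^6 per well) were treated with compound at 0, 5 and 10 µM for 12 h. Total histones were extracted, and 2 µg was run on SDS-PAGE and blotted to PVDF. Blots were probed for H3K9Ac, H3K18Ac, H3K27Ac and total H3, then with an anti-rabbit IgG secondary.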

[11] = molecular target: T2, CREB-binding protein/Histone acetyltransferase p300 (Homo sapiens); experiment: Inhibition of p300/CBP HAT domain in human Kasumi-1 cells assessed as reduction in H3K18 acetylation at 5 to 10 uM incubated for 12 hrs by Western blot analysis; type: cell-based; procedure, shortened: as §2
[12] = molecular target: T2, CREB-binding protein/Histone acetyltransferase p300 (Homo sapiens); experiment: Inhibition of p300/CBP HAT domain in human Kasumi-1 cells assessed as reduction in H3K27 acetylation at 5 to 10 uM incubated for 12 hrs by Western blot analysis; type: cell-based; procedure, shortened: as §2
[13] = Inhibition of p300 HAT domain (1287-1652 residues) (unknown origin) harboring regulatory auto-acetylation loop deletion mutant and M1652G mutant using H4-15 peptide as substrate preincubated with enzyme and substrate for 10 mins followed by addition of [12C]acetylCoA and [14C]acetylCoA for 10 mins by phosphor-imaging analysis; set-up: species or system Homo sapiens
[14] = molecular target: CREB-binding protein (Homo sapiens, UniProt Q92793); experiment: as §1, with “CBP” for “p300”, “domain” for “domain (1195 to 1673 residues)”, “cells” for “cells at 10 uM”, “method” for “method relative to control”
Procedure, shortened: (§3)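 CBP, PCAF and Myst3 HAT proteins were prepared like GST-p300-HAT: expressed in E. coli BL21-CodonPlus, purified on glutathione resin, then by gel filtration. Inhibition was measured in the same radiometric filter assay with [3H]Ac-CoA and histone H3 (1-21) peptide, read by scintillation counting.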

[15] = molecular target: Histone acetyltransferase KAT2B (Homo sapiens, UniProt Q92831); experiment: Inhibition of recombinant human GST-tagged PCAF expressed in Escherichia coli BL21 codon plus cells using Histone H3 peptide (1 to 21) and [3H]acetyl-CoA as substrate preincubated with enzyme for 10 mins followed by substrate addition and measured after 30 mins by scintillation counting method; procedure, shortened: as §3
[16] = molecular target: Histone acetyltransferase KAT6A (Homo sapiens, UniProt Q92794); experiment: Inhibition of recombinant human GST-tagged Myst3 expressed in Escherichia coli BL21 codon plus cells using Histone H3 peptide (1 to 21) and [3H]acetyl-CoA as substrate preincubated with enzyme for 10 mins followed by substrate addition and measured after 30 mins by scintillation counting method; procedure, shortened: as §3

T1 sequence (Q09472 whole entry, the tested form may be a part): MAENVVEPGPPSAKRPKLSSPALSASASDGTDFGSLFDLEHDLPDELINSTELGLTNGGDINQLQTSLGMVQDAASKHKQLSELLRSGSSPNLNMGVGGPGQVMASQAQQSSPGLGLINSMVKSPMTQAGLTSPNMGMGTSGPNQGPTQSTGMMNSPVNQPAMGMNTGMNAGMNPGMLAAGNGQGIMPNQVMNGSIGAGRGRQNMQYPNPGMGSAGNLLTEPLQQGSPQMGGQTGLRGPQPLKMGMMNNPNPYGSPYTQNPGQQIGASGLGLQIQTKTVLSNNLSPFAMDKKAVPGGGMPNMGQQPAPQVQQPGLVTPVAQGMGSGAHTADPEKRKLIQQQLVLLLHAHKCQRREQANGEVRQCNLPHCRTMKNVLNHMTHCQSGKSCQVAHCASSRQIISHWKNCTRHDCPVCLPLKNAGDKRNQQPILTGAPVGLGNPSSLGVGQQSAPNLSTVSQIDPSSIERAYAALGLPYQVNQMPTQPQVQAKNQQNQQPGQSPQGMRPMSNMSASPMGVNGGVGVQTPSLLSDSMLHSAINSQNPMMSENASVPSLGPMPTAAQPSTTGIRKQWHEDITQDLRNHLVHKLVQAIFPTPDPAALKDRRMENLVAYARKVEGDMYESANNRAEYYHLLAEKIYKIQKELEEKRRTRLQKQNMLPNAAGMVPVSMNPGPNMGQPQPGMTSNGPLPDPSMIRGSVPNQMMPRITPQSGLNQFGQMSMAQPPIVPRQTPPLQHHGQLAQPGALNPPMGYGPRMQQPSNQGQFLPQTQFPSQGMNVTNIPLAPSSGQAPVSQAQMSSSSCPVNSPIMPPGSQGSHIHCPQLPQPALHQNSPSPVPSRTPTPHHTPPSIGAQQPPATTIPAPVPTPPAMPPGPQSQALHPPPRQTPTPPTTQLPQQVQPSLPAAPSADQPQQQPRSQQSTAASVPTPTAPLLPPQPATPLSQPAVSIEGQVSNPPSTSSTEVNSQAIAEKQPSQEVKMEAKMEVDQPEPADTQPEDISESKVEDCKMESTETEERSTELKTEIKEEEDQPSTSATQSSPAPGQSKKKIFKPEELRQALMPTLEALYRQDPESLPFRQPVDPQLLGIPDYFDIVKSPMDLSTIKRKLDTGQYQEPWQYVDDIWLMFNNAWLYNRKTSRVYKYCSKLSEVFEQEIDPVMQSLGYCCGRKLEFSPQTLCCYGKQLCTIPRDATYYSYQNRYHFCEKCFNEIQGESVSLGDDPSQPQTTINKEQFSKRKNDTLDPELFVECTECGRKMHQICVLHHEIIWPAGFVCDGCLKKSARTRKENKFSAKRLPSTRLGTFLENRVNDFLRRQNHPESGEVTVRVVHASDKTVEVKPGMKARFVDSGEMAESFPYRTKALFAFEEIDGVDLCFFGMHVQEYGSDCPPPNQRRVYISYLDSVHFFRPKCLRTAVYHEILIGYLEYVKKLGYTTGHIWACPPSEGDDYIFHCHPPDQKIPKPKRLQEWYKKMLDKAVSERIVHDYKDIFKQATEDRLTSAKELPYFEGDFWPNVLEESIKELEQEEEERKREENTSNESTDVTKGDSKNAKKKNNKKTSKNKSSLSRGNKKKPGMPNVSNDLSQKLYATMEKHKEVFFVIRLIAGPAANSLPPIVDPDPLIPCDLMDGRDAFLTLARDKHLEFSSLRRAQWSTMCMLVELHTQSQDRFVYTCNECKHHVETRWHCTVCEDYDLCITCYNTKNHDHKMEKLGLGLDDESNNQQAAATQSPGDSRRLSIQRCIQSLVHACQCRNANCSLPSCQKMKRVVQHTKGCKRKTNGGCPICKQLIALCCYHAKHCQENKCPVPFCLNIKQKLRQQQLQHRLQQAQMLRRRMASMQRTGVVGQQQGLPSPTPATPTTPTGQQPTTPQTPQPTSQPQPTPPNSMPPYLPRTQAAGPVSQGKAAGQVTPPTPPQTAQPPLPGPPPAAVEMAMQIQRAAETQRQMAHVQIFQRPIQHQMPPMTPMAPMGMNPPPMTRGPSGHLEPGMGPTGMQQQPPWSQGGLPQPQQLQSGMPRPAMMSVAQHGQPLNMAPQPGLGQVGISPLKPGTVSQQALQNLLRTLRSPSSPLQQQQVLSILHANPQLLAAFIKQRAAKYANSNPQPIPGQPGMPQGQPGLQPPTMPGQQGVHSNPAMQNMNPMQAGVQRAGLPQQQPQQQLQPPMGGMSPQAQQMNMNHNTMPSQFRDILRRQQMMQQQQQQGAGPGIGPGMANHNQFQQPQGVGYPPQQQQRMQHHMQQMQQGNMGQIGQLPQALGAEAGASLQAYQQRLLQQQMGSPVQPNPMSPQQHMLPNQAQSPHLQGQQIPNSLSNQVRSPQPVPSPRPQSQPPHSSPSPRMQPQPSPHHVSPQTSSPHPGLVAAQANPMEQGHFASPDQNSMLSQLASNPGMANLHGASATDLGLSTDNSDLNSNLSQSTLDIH
T2 sequence (Q09472 whole entry, looked up, the tested form may be a part): as the sequence (Q09472 whole entry, the tested form may be a part) above
T2 sequence (Q92793 whole entry, looked up, the tested form may be a part): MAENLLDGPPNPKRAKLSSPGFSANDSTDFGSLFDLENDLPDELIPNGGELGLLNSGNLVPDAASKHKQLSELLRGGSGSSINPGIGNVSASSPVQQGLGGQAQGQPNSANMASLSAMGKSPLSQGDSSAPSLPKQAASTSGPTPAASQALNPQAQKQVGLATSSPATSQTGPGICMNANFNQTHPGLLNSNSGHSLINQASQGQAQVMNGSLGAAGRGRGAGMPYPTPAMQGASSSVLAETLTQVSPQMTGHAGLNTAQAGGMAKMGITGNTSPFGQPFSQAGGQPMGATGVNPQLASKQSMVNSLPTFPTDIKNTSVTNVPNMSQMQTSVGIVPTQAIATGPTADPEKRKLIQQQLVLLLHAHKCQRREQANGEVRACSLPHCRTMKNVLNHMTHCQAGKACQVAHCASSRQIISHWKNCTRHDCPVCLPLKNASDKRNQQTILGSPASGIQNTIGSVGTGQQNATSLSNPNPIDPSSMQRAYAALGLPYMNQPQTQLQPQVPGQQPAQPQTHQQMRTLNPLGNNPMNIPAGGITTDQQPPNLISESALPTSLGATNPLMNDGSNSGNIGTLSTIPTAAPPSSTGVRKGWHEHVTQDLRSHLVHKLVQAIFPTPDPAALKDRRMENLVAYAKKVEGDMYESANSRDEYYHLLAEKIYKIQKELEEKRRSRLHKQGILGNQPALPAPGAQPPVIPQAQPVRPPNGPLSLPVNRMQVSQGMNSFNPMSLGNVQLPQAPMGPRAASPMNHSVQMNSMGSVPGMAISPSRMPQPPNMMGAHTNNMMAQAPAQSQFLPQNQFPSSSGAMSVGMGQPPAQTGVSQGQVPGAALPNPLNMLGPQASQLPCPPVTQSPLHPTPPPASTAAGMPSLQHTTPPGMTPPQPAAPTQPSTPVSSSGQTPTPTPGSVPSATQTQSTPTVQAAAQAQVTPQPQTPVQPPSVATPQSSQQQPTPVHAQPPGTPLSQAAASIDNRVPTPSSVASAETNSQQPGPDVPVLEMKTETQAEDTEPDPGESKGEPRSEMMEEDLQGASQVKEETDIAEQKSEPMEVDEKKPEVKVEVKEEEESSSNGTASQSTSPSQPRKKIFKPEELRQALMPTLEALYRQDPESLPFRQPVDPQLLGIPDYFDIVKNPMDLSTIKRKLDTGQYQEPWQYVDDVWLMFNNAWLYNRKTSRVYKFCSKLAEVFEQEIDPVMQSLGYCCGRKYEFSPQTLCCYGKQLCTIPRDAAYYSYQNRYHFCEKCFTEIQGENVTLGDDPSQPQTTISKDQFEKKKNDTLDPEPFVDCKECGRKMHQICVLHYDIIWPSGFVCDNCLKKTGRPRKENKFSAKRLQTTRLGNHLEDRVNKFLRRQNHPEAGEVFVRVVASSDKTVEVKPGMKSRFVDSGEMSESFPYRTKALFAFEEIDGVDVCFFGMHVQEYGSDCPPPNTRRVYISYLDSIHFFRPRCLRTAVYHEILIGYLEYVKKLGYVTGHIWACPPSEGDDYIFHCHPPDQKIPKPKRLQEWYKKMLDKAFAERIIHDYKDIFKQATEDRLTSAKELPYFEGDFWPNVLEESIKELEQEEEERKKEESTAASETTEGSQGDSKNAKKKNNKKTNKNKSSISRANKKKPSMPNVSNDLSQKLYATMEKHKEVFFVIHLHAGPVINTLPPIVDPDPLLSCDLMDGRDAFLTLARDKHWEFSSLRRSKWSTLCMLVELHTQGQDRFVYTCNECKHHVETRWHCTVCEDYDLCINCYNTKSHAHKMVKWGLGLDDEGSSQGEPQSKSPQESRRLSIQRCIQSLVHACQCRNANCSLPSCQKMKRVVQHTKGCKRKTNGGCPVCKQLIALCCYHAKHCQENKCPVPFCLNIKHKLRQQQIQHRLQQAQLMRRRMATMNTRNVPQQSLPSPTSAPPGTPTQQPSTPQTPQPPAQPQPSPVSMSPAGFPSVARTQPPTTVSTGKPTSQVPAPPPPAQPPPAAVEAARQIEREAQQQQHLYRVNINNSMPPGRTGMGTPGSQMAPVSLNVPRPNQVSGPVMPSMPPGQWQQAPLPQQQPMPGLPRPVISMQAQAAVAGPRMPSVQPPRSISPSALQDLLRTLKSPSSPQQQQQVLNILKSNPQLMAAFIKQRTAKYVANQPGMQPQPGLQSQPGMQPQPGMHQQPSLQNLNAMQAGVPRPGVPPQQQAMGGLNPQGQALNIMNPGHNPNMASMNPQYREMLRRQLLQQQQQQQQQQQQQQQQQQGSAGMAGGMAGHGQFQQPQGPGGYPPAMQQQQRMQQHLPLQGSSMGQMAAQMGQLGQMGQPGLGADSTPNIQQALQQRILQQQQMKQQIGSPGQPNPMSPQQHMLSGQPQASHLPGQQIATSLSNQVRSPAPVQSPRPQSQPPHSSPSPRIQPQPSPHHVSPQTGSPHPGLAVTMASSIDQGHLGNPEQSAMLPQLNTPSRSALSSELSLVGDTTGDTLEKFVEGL
Chain of CREB-binding protein (Q92793 whole entry, the tested form may be a part): as the sequence (Q92793 whole entry, looked up, the tested form may be a part) above

Structure (SMILES)	inhibition [1]	IC50 [2]	further results
CC(C)(C)c1ccc(-c2cc(COCC3CCNCC3)sc2-c2ccc(C(C)(C)C)cc2)cc1	0%	> 10 µM	
CC(C)(C)c1ccc(-c2csc(C(=O)NCC3CCNCC3)n2)cc1	18%		
COc1ccc(-c2cc(CNCC3CCNCC3)sc2-c2ccc(OC)c(OC)c2)cc1OC	0%	> 10 µM	EC50 [3]: > 30 µM; EC50 [4]: > 30 µM; EC50 [5]: > 30 µM; EC50 [6]: > 30 µM; EC50 [7]: 18.7 µM
CC(C)(C)c1ccc(-c2cc(CN3CCOCC3)sc2-c2ccc(C(C)(C)C)cc2)cc1	20%	> 10 µM	
CC(C)(C)c1ccc(-c2cc(C(=O)NCC3CCNCC3)sc2-c2ccc(C(C)(C)C)cc2)cc1		8.6 µM	inhibition [8]: inactive
c1ccc(-c2cccc(-c3cc(CNCC4CCNCC4)sc3-c3cccc(-c4ccccc4)c3)c2)cc1	18%	> 10 µM	
CCCCc1ccc(-c2cc(CNCC3CCNCC3)sc2-c2ccc(CCCC)cc2)cc1	10%	> 10 µM	
CC(C)(C)c1ccc(-c2cc(CNCCCN)sc2-c2ccc(C(C)(C)C)cc2)cc1		3 µM	
CC(C)(C)c1ccc(-c2cc(CNCCC3CCNCC3)sc2-c2ccc(C(C)(C)C)cc2)cc1		2.2 µM	
COc1ccc(-c2ccc(-c3cc(C(=O)NCC4CCNCC4)sc3-c3ccc(-c4ccc(OC)cc4)cc3)cc2)cc1		2.8 µM	
CC(C)(C)c1ccc(-c2cc(CN3CCNCC3)sc2-c2ccc(C(C)(C)C)cc2)cc1	5%	> 10 µM	
CC(C)(C)c1ccc(-c2cc(CNCC3CCNCC3)sc2-c2ccc(CN)cc2)cc1		2 µM	
NCc1ccc(-c2cc(CNCC3CCNCC3)sc2-c2ccc(CN)cc2)cc1	0%	> 10 µM	inhibition [9]: inactive; EC50 [3]: > 30 µM; EC50 [4]: > 30 µM; EC50 [5]: > 30 µM; EC50 [6]: > 30 µM; EC50 [7]: > 30 µM; inhibition [10]: inactive; inhibition [11]: inactive; inhibition [12]: inactive
CC(C)(C)c1ccc(-c2cc(CNC3CCNCC3)sc2-c2ccc(C(C)(C)C)cc2)cc1		5 µM	
CC(C)(C)c1ccc(-c2sc(CNCC3CCNCC3)cc2-c2ccc(-c3ccoc3)cc2)cc1		5.8 µM	
O=C(NCC1CCNCC1)c1cc(-c2ccc(-c3ccoc3)cc2)c(-c2ccc(-c3ccoc3)cc2)s1		1.6 µM	
c1cc(-c2ccc(-c3ncc(CNCC4CCNCC4)nc3-c3ccc(-c4ccoc4)cc3)cc2)co1	25%		
O=C(NCC1CCNCC1)c1cc(-c2ccc(CN3CCCCC3)cc2)c(-c2ccc(-c3ccoc3)cc2)s1		1.6 µM	

Structure (SMILES)	inhibition [1]	IC50 [2]	further results
CC(C)(C)c1ccc(-c2nc(CNCC3CCNCC3)sc2-c2ccc(C(C)(C)C)cc2)cc1		8.6 µM	
CC(C)(C)c1ccc(-c2sc(C(=O)NCC3CCNCC3)cc2-c2ccoc2)cc1	36%	> 10 µM	
CC1=NN(c2ccc(C(=O)O)cc2)C(=O)/C1=C\c1ccc(-c2cc(C)c(C)cc2[N+](=O)[O-])o1			IC50 [13]: 1.6 µM
OCc1ccc(-c2cc(CNCC3CCNCC3)sc2-c2ccc(CO)cc2)cc1	22%	> 10 µM	
CC(C)(C)c1ccc(-c2nc(C(=O)NCC3CCNCC3)sc2-c2ccc(C(C)(C)C)cc2)cc1		2.4 µM	
CC(C)(C)c1ccc(-c2sc(CNCC3CCNCC3)c(Br)c2-c2ccc(C(C)(C)C)cc2)cc1		1.8 µM	
CC(C)(C)c1ccc(-c2cc(CNCCCCCCN)sc2-c2ccc(C(C)(C)C)cc2)cc1		1.4 µM	
c1cc(-c2ccc(-c3cc(CNCC4CCNCC4)sc3-c3ccc(-c4ccoc4)cc3)cc2)co1		1.7 µM	
CC(C)(C)c1ccc(-c2cc(CNCC3CCNCC3)sc2-c2ccc(C(C)(C)C)cc2)cc1			IC50 [14]: 1.2 µM; IC50 [15]: > 50 µM; IC50 [16]: > 50 µM; inhibition [8]: inactive; EC50 [3]: 2.8 µM; EC50 [4]: 3.4 µM; EC50 [5]: 1 µM; EC50 [6]: 2.8 µM; EC50 [7]: 2.6 µM
CC(C)(C)c1ccc(-c2sc(C(=O)NCC3CCNCC3)cc2-c2ccc(CN3CCNCC3)cc2)cc1	12%	> 10 µM	
c1cc(-c2ccc(-c3cc(CNCC4CCNCC4)sc3-c3ccc(CN4CCCCC4)cc3)cc2)co1		4.6 µM	
CC(C)(C)c1ccc(-c2sc(C(=O)NCC3CCNCC3)cc2-c2ccc(CN)cc2)cc1		10 µM	
CC(C)(C)c1ccc(-c2sc(CNCC3CCNCC3)cc2-c2ccc(CN)cc2)cc1	35%	> 10 µM	
c1cc(-c2cc(CNCC3CCNCC3)sc2-c2ccoc2)co1	23%	> 10 µM	
CC(C)(C)c1ccc(-c2csc(CNCC3CCNCC3)n2)cc1	10%		
CC(C)(C)c1ccc(-c2sc(C(=O)NCC3CCNCC3)cc2-c2cccnc2)cc1	31%	> 10 µM	
COc1ccc(-c2ccc(-c3cc(CNCC4CCNCC4)sc3-c3ccc(-c4ccc(OC)cc4)cc3)cc2)cc1		7.4 µM	
CC(C)(C)c1ccc(-c2sc(C(=O)NCC3CCNCC3)cc2-c2ccc(-c3ccoc3)cc2)cc1		7.4 µM	
